Each block holds one compound with its values, some of them ahead of it.
Columns and labels:
[1] = Tissue distribution study; assay type: in vivo, male Wistar rats; conditions: for AUCtol / AUMC / Cl: after MPG2ER 10 mg/kg i.p.; for Cmax / MRT / Tmax / half-life: male, Wistar, rat, ip, 10 mg/kg
Method in brief: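 Male Wistar rats (200 ± 50 g), fasted, were dosed intraperitoneally with the formulation at 10 mg/kg drug equivalent in 5 % v/v DMSO, with 4 rats per time point. At 0.5, 1, 2, 4, 6, 12, 24, 48, 72 and 96 h, rats were killed by cervical dislocation. Excised tissues were homogenised, protein-precipitated in a single step and assayed for drug by HPLC.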

[2] = Plasma pharmacokinetic study; assay type: in vivo, male Wistar rats; conditions: drug delivered by MPG2 (MPG2ER), intraperitoneal
Method in brief: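 Male Wistar rats (200 ± 50 g), fasted, got a single intraperitoneal dose of the dendrimer formulation at 10 mg/kg drug equivalent in 5 % v/v DMSO, with 4 rats per time point. Retro-orbital blood (0.5 ml) was drawn at 0.5–96 h and centrifuged for 10 min at 12000 rpm, 4 °C. Plasma underwent single-step protein precipitation and HPLC at 254 nm. Parameters came from non-compartmental analysis.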

- AUCtol ([1]; Brain): 124±1.660 (μg/mL)*hr
- AUMC ([1]; Brain): 3245±73.69 (μg/mL)*hr
- Cl ([1]; Brain): 0.08064±0.001 (μg/kg)/((μg/mL)/hr
- AUCtol ([1]; Heart): 132.1±1.150 (μg/mL)*hr
- AUMC ([1]; Heart): 4027 ±87.53 (μg/mL)*hr
- Cl ([1]; Heart): 0.07601±0.003 (μg/kg)/((μg/mL)/hr
- AUCtol ([1]; Kidney): 121.2±0.164 (μg/mL)*hr
- AUMC ([1]; Kidney): 3190±6.976 (μg/mL)*hr
- Cl ([1]; Kidney): 0.08248±0.001 (μg/kg)/((μg/mL)/hr
- AUCtol ([1]; Liver): 97.88±1.146 (μg/mL)*hr
- AUMC ([1]; Liver): 2959±32.860 (μg/mL)*hr
- Cl ([1]; Liver): 0.1075±0.008 (μg/kg)/((μg/mL)/hr
- AUCtol ([1]; Lymph Node): 96.33±0.190 (μg/mL)*hr
- AUMC ([1]; Lymph Node): 3143±75.49 (μg/mL)*hr
- Cl ([1]; Lymph Node): 0.1038±0.002 (μg/kg)/((μg/mL)/hr
- AUCtol ([1]; Spleen): 88±2.205 (μg/mL)*hr
- AUMC ([1]; Spleen): 2799±81.109 (μg/mL)*hr
- Cl ([1]; Spleen): 0.1156±0.002 (μg/kg)/((μg/mL)/hr
- Cmax ([1]; brain): 6653 ± 35 ng/mL
- MRT ([1]; brain): 26.2 ± 0.284 h
- Tmax ([1]; brain): 6 h
- half-life ([1]; brain): 13.53 ± 0.088 h
- Cmax ([1]; heart): 4674 ± 25 ng/mL
- MRT ([1]; heart): 30.3 ± 1.28 h
- Tmax ([1]; heart): 6 h
- half-life ([1]; heart): 19.3 ± 0.598 h
- Cmax ([1]; kidney): 5342 ± 20 ng/mL
- MRT ([1]; kidney): 27.3 ± 1.02 h
- Tmax ([1]; kidney): 6 h
- half-life ([1]; kidney): 17.52 ± 0.0127 h
- Cmax ([1]; liver): 5980 ± 83 ng/mL
- MRT ([1]; liver): 30.7 ± 0.384 h
- Tmax ([1]; liver): 6 h
- half-life ([1]; liver): 16.9 ± 1.09 h
- Cmax ([1]; lymph node): 3440 ± 48 ng/mL
- MRT ([1]; lymph node): 32.63 ± 0.113 h
- Tmax ([1]; lymph node): 6 h
- half-life ([1]; lymph node): 21 ± 0.054 h
- Cmax ([1]; spleen): 4580 ± 69 ng/mL
- MRT ([1]; spleen): 32.1 ± 1.65 h
- Tmax ([1]; spleen): 6 h
- half-life ([1]; spleen): 21.9 ± 0.25 h
- Duration of sustained release in plasma [2]: up to 96 hrs
SMILES: O=C1Nc2ccc(Cl)cc2[C@@](C#CC2CC2)(C(F)(F)F)O1 [EFV, efavirenz]

SMILES: CC(C)c1nc(CN(C)C(=O)N[C@H](C(=O)N[C@@H](Cc2ccccc2)C[C@H](O)[C@H](Cc2ccccc2)NC(=O)OCc2cncs2)C(C)C)cs1 [RTV, ritonavir]
- AUCtol ([1]; Brain): 9.25±2.074 (μg/mL)*hr
- AUMC ([1]; Brain): 97.42± 68.213 (μg/mL)*hr
- Cl ([1]; Brain): 0.270± 0.008 (μg/kg)/((μg/mL)/hr
- AUCtol ([1]; Heart): 18.34±1.190 (μg/mL)*hr
- AUMC ([1]; Heart): 285.923± 47.303 (μg/mL)*hr
- Cl ([1]; Heart): 0.136± 0.032 (μg/kg)/((μg/mL)/hr
- AUCtol ([1]; Kidney): 29.27±1.620 (μg/mL)*hr
- AUMC ([1]; Kidney): 641.30± 73.625 (μg/mL)*hr
- Cl ([1]; Kidney): 0.087± 0.036 (μg/kg)/((μg/mL)/hr
- AUCtol ([1]; Liver): 14.51±2.024 (μg/mL)*hr
- AUMC ([1]; Liver): 240.78± 26.201 (μg/mL)*hr
- Cl ([1]; Liver): 0.172± 0.012 (μg/kg)/((μg/mL)/hr
- AUCtol ([1]; Lymph Node): 25.07±1.305 (μg/mL)*hr
- AUMC ([1]; Lymph Node): 421.67± 81.067 (μg/mL)*hr
- Cl ([1]; Lymph Node): 0.085± 0.007 (μg/kg)/((μg/mL)/hr
- AUCtol ([1]; Spleen): 25.82±0.934 (μg/mL)*hr
- AUMC ([1]; Spleen): 464.21± 27.094 (μg/mL)*hr
- Cl ([1]; Spleen): 0.091± 0.043 (μg/kg)/((μg/mL)/hr
- Cmax ([1]; brain): 790 ± 32 ng/mL
- MRT ([1]; brain): 10.5 ± 1 h
- Tmax ([1]; brain): 4 h
- half-life ([1]; brain): 6.67 ± 0.792 h
- Cmax ([1]; heart): 2400 ± 15 ng/mL
- MRT ([1]; heart): 15.6 ± 1.93 h
- Tmax ([1]; heart): 4 h
- half-life ([1]; heart): 13.4 ± 0.45 h
- Cmax ([1]; kidney): 2490 ± 55 ng/mL
- MRT ([1]; kidney): 21.9 ± 0.761 h
- Tmax ([1]; kidney): 4 h
- half-life ([1]; kidney): 14.7 ± 0.652 h
- Cmax ([1]; liver): 2890 ± 21 ng/mL
- MRT ([1]; liver): 16.6 ± 0.272 h
- Tmax ([1]; liver): 4 h
- half-life ([1]; liver): 10.9 ± 0.325 h
- Cmax ([1]; lymph node): 2030 ± 42 ng/mL
- MRT ([1]; lymph node): 16.3 ± 0.937 h
- Tmax ([1]; lymph node): 4 h
- half-life ([1]; lymph node): 12.9 ± 1.09 h
- Cmax ([1]; spleen): 2130 ± 24 ng/mL
- MRT ([1]; spleen): 18 ± 1 h
- Tmax ([1]; spleen): 4 h
- half-life ([1]; spleen): 13 ± 1.02 h
- Duration of sustained release in plasma [2]: ≤ 72 h
